We go through 13 molecules from ChEMBL document CHEMBL3352566 (Bioorg Med Chem Lett, 2014).

The target of assay [1] is T1, Adenosine receptor A1 (Homo sapiens) (UniProt P30542).
T1 sequence (whole entry): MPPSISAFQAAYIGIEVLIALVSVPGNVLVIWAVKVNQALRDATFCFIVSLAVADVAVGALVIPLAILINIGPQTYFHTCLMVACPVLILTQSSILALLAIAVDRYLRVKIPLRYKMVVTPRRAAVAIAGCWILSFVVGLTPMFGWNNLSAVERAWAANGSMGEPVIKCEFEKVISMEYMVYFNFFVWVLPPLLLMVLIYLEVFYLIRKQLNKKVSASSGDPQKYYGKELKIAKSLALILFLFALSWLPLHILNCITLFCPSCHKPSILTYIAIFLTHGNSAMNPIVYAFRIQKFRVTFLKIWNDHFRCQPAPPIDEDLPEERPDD
In words: Displacement of [3H]N6-R-phenylisopropyladenosine from human A1AR expressed in CHO cells at 10 uM after 60 mins by scintillation counting analysis. It is filed as cell-based. The procedure, abridged: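 Membranes from CHO cells stably expressing hA1AR, labelled with agonist [3H]N6-R-phenylisopropyladenosine. […] Compound stocks kept in DMSO at −80 °C; n = 3-4.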
On the technique in general: Displacement assays read how much labelled ligand stays bound in the presence of the test substance.

In assay [2] the target is T2, Adenosine receptor A2a (Homo sapiens, UniProt P29274). In words: Displacement of [3H]2-[p-(2-carboxyethyl)phenyl-ethylamino]-5'-N-ethylcarboxamido-adenosine from human A2aAR expressed in HEK293 cells at 10 uM after 60 mins by scintillation counting analysis. It is filed as cell-based.
A further assay deals with T3, Adenosine receptor A1 (Homo sapiens, UniProt P30542).
T3 sequence (P30542 whole entry): T1 sequence (whole entry)
In words: Displacement of [3H]N6-R-phenylisopropyladenosine from human A1AR expressed in CHO cells after 60 mins by scintillation counting analysis. The class given is cell-based.

The target in assay [3] is T4, Adenosine receptor A3 (Homo sapiens, UniProt P0DMS8).
T4 sequence (P0DMS8 whole entry): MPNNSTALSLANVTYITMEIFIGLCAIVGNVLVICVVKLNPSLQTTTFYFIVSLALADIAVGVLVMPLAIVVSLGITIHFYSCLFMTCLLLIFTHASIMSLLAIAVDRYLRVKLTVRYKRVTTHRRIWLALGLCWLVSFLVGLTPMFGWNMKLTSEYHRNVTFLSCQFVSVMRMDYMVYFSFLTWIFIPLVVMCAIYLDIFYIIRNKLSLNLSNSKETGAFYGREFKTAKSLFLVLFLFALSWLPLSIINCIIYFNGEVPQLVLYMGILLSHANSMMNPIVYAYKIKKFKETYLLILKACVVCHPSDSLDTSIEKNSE
The assay can be described thus: Displacement of [125I]N6-(4-amino-3-iodobenzyl)adenosine-5'-N-methyluronamide from human A3AR expressed in CHO cells after 60 mins by scintillation counting analysis. It is filed as cell-based.

Assay [4] deals with T4, Adenosine receptor A3. The assay can be described thus: Binding affinity to human A3AR.
The next assay concerns Mus musculus. In words: Reversal of pain in po dosed mouse chronic constriction injury model assessed as paw withdrawal threshold administered 7 days post injury measured after 1 hr. The class given is functional, organism-based. The procedure, abridged: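 Mouse chronic constriction injury model of neuropathic pain; compound given orally (po); mechanoallodynia read out as paw withdrawal threshold followed over time after dosing.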

The target of assay [5] is T2, Adenosine receptor A2a. In words: Displacement of [3H]2-[p-(2-carboxyethyl)phenyl-ethylamino]-5'-N-ethylcarboxamido-adenosine from human A2aAR expressed in HEK293 cells after 60 mins by scintillation counting analysis. It is filed as cell-based.

Active and inactive are the calls of the source.

T2 sequence (P29274 whole entry): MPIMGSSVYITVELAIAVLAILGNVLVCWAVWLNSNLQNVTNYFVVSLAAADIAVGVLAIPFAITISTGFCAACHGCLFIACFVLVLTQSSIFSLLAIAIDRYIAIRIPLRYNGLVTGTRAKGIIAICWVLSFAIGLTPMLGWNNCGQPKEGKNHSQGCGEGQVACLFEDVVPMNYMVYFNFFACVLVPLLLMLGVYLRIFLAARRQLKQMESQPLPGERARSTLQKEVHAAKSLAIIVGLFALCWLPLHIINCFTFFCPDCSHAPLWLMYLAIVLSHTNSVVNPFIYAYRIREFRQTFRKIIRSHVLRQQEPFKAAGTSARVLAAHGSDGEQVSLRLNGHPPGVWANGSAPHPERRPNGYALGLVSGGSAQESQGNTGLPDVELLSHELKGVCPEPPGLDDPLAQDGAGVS

Turning to `CNC(=O)[C@@]12C[C@@H]1[C@@H](n1cnc3c(NC4CC4c4cccc(F)c4)nc(C#Cc4ccccc4)nc31)[C@H](O)[C@@H]2O` (mixture of isomers), the inhibition – broadly, how much of the control response was suppressed – in assay [1] worked out at 18%; at Adenosine receptor A2a [2], 0%.
As to `OC[C@H]1O[C@@H](n2cnc3c(NC4CC4c4ccccc4)nc(C#Cc4ccccc4)nc32)[C@H](O)[C@@H]1O` (mixture of isomers), the affinity at Adenosine receptor A1 corresponds to a Ki of 124 nM. This lies in the sub-micromolar range.
In the case of `CNC(=O)[C@@]12C[C@@H]1[C@@H](n1cnc3c(NC4CC4c4cccc(C)c4)nc(C#Cc4ccccc4)nc31)[C@H](O)[C@@H]2O` (mixture of isomers), the inhibition in assay [1] was 8%; on Adenosine receptor A2a [2] it was 53%.
In the same order, the values of `CNC(=O)[C@@]12C[C@@H]1[C@@H](n1cnc3c(N[C@H]4C[C@@H]4c4ccc(F)c(F)c4)nc(C#Cc4ccccn4)nc31)[C@H](O)[C@@H]2O` are 26% and 41%.
In the same order, the values of `CNC(=O)[C@@]12C[C@@H]1[C@@H](n1cnc3c(NC4CC4c4ccccc4)nc(C#Cc4ccccc4)nc31)[C@H](O)[C@@H]2O` (mixture of isomers) are 2% and 43%.
Regarding `CNC(=O)[C@@]12C[C@@H]1[C@@H](n1cnc3c(N[C@H]4C[C@@H]4c4ccc(F)c(F)c4)nc(C#Cc4ccccc4)nc31)[C@H](O)[C@@H]2O`, the inhibition in assay [1] worked out at 16%; at Adenosine receptor A2a [2], 0%. For the same molecule, the Ki (commonly a measure of affinity in units of concentration, obtained from inhibition or displacement) on Adenosine receptor A3 [3] was 4.55 nM.
The matching figures for `CNC(=O)[C@@]12C[C@@H]1[C@@H](n1cnc3c(N[C@@H]4C[C@H]4c4ccc(F)c(F)c4)nc(C#Cc4ccccc4)nc31)[C@H](O)[C@@H]2O`: 11%, 0% and 16.9 nM.
For `O=[N+]([O-])c1cccc(C2CC2Nc2nc(C#Cc3ccccc3)nc3c2ncn3[C@@H]2O[C@H](CO)[C@@H](O)[C@H]2O)c1` (mixture of isomers), the Ki on Adenosine receptor A3 [4] amounted to 11.2 nM.
On to `CNC(=O)[C@@]12C[C@@H]1[C@@H](n1cnc3c(NC4CC4c4cccc(Br)c4)nc(C#Cc4ccccc4)nc31)[C@H](O)[C@@H]2O` (mixture of isomers), for which the inhibition in assay [1] is 17%; on Adenosine receptor A2a [2], 32%.
The matching figures for `CNC(=O)[C@@]12C[C@@H]1[C@@H](n1cnc3c(NC4CC4c4cccc(Cl)c4)nc(C#Cc4ccccc4)nc31)[C@H](O)[C@@H]2O` (mixture of isomers): 6% and 39%.
The matching figures for `CNC(=O)[C@@]12C[C@@H]1[C@@H](n1cnc3c(NC4CC4c4ccc(F)c(F)c4)nc(C#Cc4ccccc4)nc31)[C@H](O)[C@@H]2O` (mixture of isomers): 11% and 6%.
Turning to `CNC(=O)[C@@]12C[C@@H]1[C@@H](n1cnc3c(N[C@@H]4C[C@H]4c4ccc(F)c(F)c4)nc(C#Cc4ccccn4)nc31)[C@H](O)[C@@H]2O`, the figures for the inhibition (in assay [1]; on Adenosine receptor A2a [2]) were 19% and 25%, respectively. Besides, in the assay with Mus musculus, the outcome was Active.
On to `CNC(=O)[C@@]12C[C@@H]1[C@@H](n1cnc3c(N)nc(C#Cc4ccccc4)nc31)[C@H](O)[C@@H]2O`, for which the inhibition in assay [1] is 28%. The results for the inhibition constant (Ki) at Adenosine receptor A2a [5] and at Adenosine receptor A3 [3] were 1200 nM and 1.51 nM, respectively.
